Reference: ChEMBL document CHEMBL5705905, “Pharmacological targeting of kinases MST1 and MST2 augments tissue repair and regeneration” (Sci Transl Med, 2016)
Activity calls are given as the source filed them. The calls are words filed in the database; no cut-off is given here.

Legend:
[1] = tested on: Phosphatidylinositol 4,5-bisphosphate 3-kinase catalytic subunit alpha isoform (Homo sapiens), P42336 [Q546K]; assay: Inhibition of PIK3CA Q546K mutant (unknown origin) assessed as remaining activity at 1 uM by Kinome scan method relative to control
[2] = target: STE20/SPS1-related proline-alanine-rich protein kinase (Homo sapiens) (UniProt Q9UEW8); assay: Inhibition of STK39 (unknown origin) assessed as remaining activity at 1 uM by Kinome scan method relative to control
[3] = target: Serine/threonine-protein kinase Nek6 (Homo sapiens) (UniProt Q9HC98); assay: Inhibition of NEK6 (unknown origin) assessed as remaining activity at 1 uM by Kinome scan method relative to control
[4] = target: Mitogen-activated protein kinase kinase kinase kinase 4 (Homo sapiens) (UniProt O95819); assay: Inhibition of MAP4K4 (unknown origin) assessed as remaining activity at 1 uM by Kinome scan method relative to control
[5] = target: Myosin light chain kinase, smooth muscle (Homo sapiens) (UniProt Q15746); assay: Inhibition of MYLK (unknown origin) assessed as remaining activity at 1 uM by Kinome scan method relative to control
[6] = target: Mitogen-activated protein kinase kinase kinase kinase 5 (Homo sapiens) (UniProt Q9Y4K4); assay: Inhibition of MAP4K5 (unknown origin) assessed as remaining activity at 1 uM by Kinome scan method relative to control
[7] = target: Cyclin-dependent kinase 15 (Homo sapiens) (UniProt Q96Q40); assay: Inhibition of PFTAIRE2 (unknown origin) assessed as remaining activity at 1 uM by Kinome scan method relative to control
[8] = target: Ephrin type-A receptor 2 (Homo sapiens) (UniProt P29317); assay: Inhibition of EPHA2 (unknown origin) assessed as remaining activity at 1 uM by Kinome scan method relative to control
[9] = target: Ephrin type-A receptor 3 (Homo sapiens) (UniProt P29320); assay: Inhibition of EPHA3 (unknown origin) assessed as remaining activity at 1 uM by Kinome scan method relative to control
[10] = target: Serine/threonine-protein kinase TAO3 (Homo sapiens) (UniProt Q9H2K8); assay: Inhibition of TAOK3 (unknown origin) assessed as remaining activity at 1 uM by Kinome scan method relative to control
[11] = target: Ephrin type-B receptor 4 (Homo sapiens) (UniProt P54760); assay: Inhibition of EPHB4 (unknown origin) assessed as remaining activity at 1 uM by Kinome scan method relative to control
[12] = target: Membrane-associated tyrosine- and threonine-specific cdc2-inhibitory kinase (Homo sapiens) (UniProt Q99640); assay: Inhibition of PKMYT1 (unknown origin) assessed as remaining activity at 1 uM by Kinome scan method relative to control
[13] = target: Serine/threonine-protein kinase 33 (Homo sapiens) (UniProt Q9BYT3); assay: Inhibition of STK33 (unknown origin) assessed as remaining activity at 1 uM by Kinome scan method relative to control
[14] = target: Cyclin-dependent kinase 18 (Homo sapiens) (UniProt Q07002); assay: Inhibition of PCTK3 (unknown origin) assessed as remaining activity at 1 uM by Kinome scan method relative to control
[15] = tested on: Tyrosine-protein kinase ABL1 (Homo sapiens), P00519 [M351T]; assay: Inhibition of phosphorylated ABL1 M351T mutant (unknown origin) assessed as remaining activity at 1 uM by Kinome scan method relative to control
[16] = target: Ribosomal protein S6 kinase beta-1 (Homo sapiens) (UniProt P23443); assay: Inhibition of S6K1 (unknown origin) assessed as remaining activity at 1 uM by Kinome scan method relative to control
[17] = target: cGMP-dependent protein kinase 2 (Homo sapiens) (UniProt Q13237); assay: Inhibition of PRKG2 (unknown origin) assessed as remaining activity at 1 uM by Kinome scan method relative to control
[18] = tested on: Epidermal growth factor receptor (Homo sapiens), P00533 [L858R]; assay: Inhibition of EGFR L858R mutant (unknown origin) assessed as remaining activity at 1 uM by Kinome scan method relative to control
[19] = tested on: Mus musculus; assay: Anti-colitis activity against DSS-induced mouse assessed as high number in nuclear YAP-positive cells at 1 mg/kg, ip administrated daily for 8 days by IHC staining; format: functional, organism-based; conditions: Colon, time 8.0 day
Summary of the method: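 Wild-type mice received oral DSS for 7 days with vehicle or 1 mg/kg daily. Colon sections were stained by IHC for YAP, BrdU and Ki67, and positive cells were quantified per animal. Means ± SD, n = 10, Student's t test.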

[20] = target: Glycogen synthase kinase-3 beta (Homo sapiens) (UniProt P49841); assay: Inhibition of GSK3beta (unknown origin) assessed as remaining activity at 1 uM by Kinome scan method relative to control
[21] = target: Mitogen-activated protein kinase kinase kinase 20 (Homo sapiens) (UniProt Q9NYL2); assay: Inhibition of ZAK (unknown origin) assessed as remaining activity at 1 uM by Kinome scan method relative to control
[22] = target: Dual specificity tyrosine-phosphorylation-regulated kinase 1B (Homo sapiens) (UniProt Q9Y463); assay: Inhibition of DYRK1B (unknown origin) assessed as remaining activity at 1 uM by Kinome scan method relative to control
[23] = target: Phosphorylase b kinase gamma catalytic chain, skeletal muscle/heart isoform (Homo sapiens) (UniProt Q16816); assay: Inhibition of PHKG1 (unknown origin) assessed as remaining activity at 1 uM by Kinome scan method relative to control
[24] = target: Focal adhesion kinase 1 (Homo sapiens) (UniProt Q05397); assay: Inhibition of FAK (unknown origin) assessed as remaining activity at 1 uM by Kinome scan method relative to control
[25] = target: Serine/threonine-protein kinase 38 (Homo sapiens) (UniProt Q15208); assay: Inhibition of NDR1 (unknown origin) assessed as remaining activity at 1 uM by Kinome scan method relative to control
[26] = target: Tyrosine-protein kinase ABL1 (Homo sapiens, UniProt P00519, Q252H); assay: Inhibition of phosphorylated ABL1 Q252H mutant (unknown origin) in presence of ATP by enzymatic assay
[27] = target: Serine/threonine-protein kinase MRCK beta (Homo sapiens) (UniProt Q9Y5S2); assay: Inhibition of MRCKB (unknown origin) assessed as remaining activity at 1 uM by Kinome scan method relative to control
[28] = target: Tyrosine-protein kinase Fer (Homo sapiens) (UniProt P16591); assay: Inhibition of FER (unknown origin) assessed as remaining activity at 1 uM by Kinome scan method relative to control
[29] = target: Rhodopsin kinase GRK7 (Homo sapiens) (UniProt Q8WTQ7); assay: Inhibition of GRK7 (unknown origin) assessed as remaining activity at 1 uM by Kinome scan method relative to control
[30] = target: Tyrosine-protein kinase ABL1 (Homo sapiens) (UniProt P00519); assay: Inhibition of ABL1 (unknown origin) assessed as remaining activity at 1 uM by Kinome scan method relative to control
Summary of the method: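 Active-site-dependent competition-binding (KINOMEscan) panel of 468 kinases, test compound at 1 μM (from a 10 mM DMSO stock). Read-out is ctrl% = (test signal − positive control signal)/(negative control signal − positive control signal) × 100. DMSO is the negative control (100%) and a control compound is the positive control (0%). Lower ctrl% means tighter binding.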

Sequence of Serine/threonine-protein kinase TAO3 (Homo sapiens) (Q9H2K8 whole entry): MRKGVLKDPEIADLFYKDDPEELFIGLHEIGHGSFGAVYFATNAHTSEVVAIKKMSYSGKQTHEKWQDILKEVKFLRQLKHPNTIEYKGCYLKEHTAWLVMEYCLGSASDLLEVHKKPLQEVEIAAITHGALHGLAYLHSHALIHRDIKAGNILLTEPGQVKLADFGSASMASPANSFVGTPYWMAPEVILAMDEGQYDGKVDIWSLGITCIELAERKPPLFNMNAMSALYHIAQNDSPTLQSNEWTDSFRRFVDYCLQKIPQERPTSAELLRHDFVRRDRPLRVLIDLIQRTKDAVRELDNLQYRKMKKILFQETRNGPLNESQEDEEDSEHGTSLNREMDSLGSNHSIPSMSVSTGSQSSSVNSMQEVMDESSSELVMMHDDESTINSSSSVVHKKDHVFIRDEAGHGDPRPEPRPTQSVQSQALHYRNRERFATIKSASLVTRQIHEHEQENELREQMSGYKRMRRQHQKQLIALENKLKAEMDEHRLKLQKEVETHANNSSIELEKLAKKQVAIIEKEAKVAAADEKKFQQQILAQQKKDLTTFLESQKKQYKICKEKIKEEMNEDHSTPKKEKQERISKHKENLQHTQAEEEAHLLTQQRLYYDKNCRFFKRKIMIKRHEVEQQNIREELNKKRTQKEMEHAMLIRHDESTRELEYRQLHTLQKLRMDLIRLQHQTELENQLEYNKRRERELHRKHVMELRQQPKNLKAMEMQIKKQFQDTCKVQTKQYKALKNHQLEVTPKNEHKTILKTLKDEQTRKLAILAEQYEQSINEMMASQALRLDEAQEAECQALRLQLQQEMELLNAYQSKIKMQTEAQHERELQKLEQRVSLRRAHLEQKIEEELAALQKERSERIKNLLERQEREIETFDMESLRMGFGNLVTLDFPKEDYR
Sequence of Mitogen-activated protein kinase kinase kinase 20 (Homo sapiens) (Q9NYL2 2-800 limits assumed): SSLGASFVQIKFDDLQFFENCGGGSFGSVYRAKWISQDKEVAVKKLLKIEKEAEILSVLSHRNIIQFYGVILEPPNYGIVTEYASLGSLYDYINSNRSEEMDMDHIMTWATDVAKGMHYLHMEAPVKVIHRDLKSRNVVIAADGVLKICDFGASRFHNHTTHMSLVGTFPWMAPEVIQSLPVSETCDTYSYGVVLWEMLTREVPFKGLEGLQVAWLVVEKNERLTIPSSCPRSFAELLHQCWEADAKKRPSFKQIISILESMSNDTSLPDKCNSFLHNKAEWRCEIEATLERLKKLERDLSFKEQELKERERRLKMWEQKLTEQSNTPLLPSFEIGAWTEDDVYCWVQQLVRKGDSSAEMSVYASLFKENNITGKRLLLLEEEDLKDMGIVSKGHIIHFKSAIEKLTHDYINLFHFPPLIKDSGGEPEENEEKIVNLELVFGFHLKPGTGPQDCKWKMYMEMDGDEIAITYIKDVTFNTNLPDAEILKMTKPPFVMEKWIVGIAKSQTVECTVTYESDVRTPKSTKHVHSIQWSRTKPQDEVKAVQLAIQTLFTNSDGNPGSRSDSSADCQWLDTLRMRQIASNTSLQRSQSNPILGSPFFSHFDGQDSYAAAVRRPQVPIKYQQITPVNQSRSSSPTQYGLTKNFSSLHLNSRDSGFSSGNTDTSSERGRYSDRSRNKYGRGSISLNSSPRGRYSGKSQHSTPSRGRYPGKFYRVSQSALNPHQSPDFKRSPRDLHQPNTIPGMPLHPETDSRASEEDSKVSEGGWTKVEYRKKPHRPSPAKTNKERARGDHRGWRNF
Sequence of Ribosomal protein S6 kinase beta-1 (Homo sapiens) (P23443 whole entry, looked up): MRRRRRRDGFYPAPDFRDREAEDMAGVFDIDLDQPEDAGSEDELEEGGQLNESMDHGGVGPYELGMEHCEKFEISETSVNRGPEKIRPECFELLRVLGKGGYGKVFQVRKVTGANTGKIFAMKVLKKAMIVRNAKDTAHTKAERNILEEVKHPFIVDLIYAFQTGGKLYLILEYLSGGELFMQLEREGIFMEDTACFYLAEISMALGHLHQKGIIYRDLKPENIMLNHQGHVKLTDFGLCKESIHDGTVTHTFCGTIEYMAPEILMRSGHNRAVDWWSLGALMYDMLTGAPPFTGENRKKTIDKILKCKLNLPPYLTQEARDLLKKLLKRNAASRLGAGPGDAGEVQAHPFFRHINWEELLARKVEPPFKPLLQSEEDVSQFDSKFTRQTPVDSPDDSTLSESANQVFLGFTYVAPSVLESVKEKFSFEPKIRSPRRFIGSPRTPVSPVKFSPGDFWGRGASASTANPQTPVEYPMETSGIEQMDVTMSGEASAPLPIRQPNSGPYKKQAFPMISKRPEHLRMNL
Sequence of Dual specificity tyrosine-phosphorylation-regulated kinase 1B (Homo sapiens) (Q9Y463 whole entry, looked up, canonical isoform): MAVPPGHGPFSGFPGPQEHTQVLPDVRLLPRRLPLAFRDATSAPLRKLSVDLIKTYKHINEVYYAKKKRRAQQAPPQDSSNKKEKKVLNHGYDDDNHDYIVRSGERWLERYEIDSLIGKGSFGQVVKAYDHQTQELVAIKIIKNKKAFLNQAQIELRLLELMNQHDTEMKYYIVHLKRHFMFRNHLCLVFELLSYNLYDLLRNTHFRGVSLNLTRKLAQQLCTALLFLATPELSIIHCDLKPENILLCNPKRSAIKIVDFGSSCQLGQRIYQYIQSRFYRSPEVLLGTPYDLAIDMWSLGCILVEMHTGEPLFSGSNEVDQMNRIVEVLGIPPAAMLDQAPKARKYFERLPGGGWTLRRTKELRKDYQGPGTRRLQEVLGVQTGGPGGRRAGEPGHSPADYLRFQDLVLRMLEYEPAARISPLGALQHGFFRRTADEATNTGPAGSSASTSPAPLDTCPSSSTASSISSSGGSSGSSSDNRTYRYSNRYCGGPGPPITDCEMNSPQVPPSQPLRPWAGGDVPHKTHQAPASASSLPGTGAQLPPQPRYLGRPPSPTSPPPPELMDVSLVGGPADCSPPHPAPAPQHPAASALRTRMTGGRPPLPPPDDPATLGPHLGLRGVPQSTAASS
Sequence of Tyrosine-protein kinase Fer (Homo sapiens) (P16591 whole entry, looked up): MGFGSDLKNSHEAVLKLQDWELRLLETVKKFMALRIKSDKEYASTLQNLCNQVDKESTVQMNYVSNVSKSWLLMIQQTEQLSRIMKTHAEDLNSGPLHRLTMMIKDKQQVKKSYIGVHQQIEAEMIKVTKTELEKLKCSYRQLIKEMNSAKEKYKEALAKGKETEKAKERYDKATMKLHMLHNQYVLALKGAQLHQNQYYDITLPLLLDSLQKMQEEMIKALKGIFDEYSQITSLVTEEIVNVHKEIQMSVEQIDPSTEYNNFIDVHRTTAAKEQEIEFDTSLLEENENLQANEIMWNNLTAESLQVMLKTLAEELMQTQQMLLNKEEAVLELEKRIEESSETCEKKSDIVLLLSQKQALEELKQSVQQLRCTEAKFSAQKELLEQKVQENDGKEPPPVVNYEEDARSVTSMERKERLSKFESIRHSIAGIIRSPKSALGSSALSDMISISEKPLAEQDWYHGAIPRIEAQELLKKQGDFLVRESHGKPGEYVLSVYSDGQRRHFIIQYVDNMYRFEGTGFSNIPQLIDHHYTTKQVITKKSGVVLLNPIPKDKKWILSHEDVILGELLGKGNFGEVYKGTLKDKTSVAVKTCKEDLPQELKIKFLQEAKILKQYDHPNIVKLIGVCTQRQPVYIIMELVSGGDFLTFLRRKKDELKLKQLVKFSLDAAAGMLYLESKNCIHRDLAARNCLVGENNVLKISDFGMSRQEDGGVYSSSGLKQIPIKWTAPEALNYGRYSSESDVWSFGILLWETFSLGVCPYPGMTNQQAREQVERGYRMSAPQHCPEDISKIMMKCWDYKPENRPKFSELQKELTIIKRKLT
Sequence of Serine/threonine-protein kinase Nek6 (Homo sapiens) (Q9HC98 whole entry): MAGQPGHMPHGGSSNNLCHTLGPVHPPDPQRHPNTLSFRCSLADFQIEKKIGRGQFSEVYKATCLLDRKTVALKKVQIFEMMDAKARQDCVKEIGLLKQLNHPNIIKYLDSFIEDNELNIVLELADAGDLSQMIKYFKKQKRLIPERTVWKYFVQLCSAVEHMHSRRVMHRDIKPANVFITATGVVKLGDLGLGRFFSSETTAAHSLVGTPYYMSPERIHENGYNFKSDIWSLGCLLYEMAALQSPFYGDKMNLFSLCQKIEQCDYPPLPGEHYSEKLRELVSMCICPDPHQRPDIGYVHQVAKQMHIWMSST
Sequence of Ephrin type-B receptor 4 (Homo sapiens) (P54760 whole entry): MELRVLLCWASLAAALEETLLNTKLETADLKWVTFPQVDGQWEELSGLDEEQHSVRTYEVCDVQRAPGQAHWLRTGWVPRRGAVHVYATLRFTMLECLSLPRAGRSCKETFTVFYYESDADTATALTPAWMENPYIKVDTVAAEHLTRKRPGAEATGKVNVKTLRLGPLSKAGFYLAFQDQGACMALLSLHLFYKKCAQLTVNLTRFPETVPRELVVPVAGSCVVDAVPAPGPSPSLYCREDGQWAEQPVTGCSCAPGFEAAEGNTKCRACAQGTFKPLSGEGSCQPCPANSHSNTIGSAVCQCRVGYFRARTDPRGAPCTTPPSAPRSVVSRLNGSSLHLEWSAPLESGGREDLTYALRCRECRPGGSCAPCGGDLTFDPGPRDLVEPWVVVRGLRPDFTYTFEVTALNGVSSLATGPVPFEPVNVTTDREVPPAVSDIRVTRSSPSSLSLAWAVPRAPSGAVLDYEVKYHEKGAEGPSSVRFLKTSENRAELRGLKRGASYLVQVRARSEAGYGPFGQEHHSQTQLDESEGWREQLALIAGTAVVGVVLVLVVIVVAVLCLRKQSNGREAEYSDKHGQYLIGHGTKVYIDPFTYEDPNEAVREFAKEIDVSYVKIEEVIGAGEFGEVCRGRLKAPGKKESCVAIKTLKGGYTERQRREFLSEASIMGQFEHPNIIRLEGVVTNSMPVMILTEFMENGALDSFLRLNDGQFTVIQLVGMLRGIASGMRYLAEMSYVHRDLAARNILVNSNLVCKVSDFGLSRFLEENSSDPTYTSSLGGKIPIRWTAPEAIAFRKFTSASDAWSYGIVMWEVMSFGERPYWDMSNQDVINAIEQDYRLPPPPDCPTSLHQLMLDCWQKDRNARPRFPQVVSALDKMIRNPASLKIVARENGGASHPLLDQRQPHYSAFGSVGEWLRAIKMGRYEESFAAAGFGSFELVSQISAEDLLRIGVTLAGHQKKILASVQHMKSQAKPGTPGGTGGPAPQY

Compound `CN1C(=O)c2sccc2N(C)c2nc(Nc3ccc(S(N)(=O)=O)cc3)ncc21` has an Activity [1] of 50%, an Activity [2] of 86% and an Activity [3] of 97%. It also gave an Activity [4] of 100%, an Activity [5] of 100% and an Activity [6] of 100%. The Activity [7] was 99%, the Activity [8] was 99% and the Activity [9] was 91%. The Activity [10] was 4.5%, the Activity [11] was 61% and the Activity [12] was 100%. It also gave an Activity [13] of 97%, an Activity [14] of 100% and an Activity [15] of 5.5%. The Activity [16] was 100%, the Activity [17] was 95% and the Activity [18] was 100%. For the same compound, the Activity [19] was “Active”, the Activity [20] was 100% and the Activity [21] was 82%. For the same compound, the Activity [22] was 85%, the Activity [23] was 100% and the Activity [24] was 96%. The Activity [25] was 62%, the IC50 [26] was 11.6 nM and the Activity [27] was 100%. The Activity [28] was 100%, the Activity [29] was 74% and the Activity [30] was 21%.
